{
  "source": "ChEMBL document CHEMBL1142544",
  "about": "(J Med Chem, 2008)",
  "key": {"[1]": {"experiment": "Stimulation of human Vgamma9Vdelta2 T lymphocytes assessed as gamma delta expansion factor after 7 days", "type": "functional"}, "[2]": {"biological_target": "T1, Farnesyl pyrophosphate synthase (Homo sapiens, UniProt P14324)", "T1 sequence (P14324 whole entry)": "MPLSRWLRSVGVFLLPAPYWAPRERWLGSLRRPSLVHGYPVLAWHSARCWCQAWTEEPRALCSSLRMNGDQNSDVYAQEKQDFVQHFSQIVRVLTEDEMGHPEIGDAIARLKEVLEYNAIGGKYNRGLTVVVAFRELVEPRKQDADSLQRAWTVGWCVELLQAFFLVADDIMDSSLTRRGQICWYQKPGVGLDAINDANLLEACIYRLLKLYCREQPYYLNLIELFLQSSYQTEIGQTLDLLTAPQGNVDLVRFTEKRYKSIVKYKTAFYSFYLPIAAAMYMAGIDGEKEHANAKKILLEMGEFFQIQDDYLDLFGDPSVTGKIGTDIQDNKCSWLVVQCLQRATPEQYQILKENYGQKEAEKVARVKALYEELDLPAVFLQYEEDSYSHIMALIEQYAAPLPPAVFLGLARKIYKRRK", "experiment": "Inhibition of human FPP synthase expressed in Escherichia coli BL21 (DE3)"}, "[3]": {"system": "HuT78", "experiment": "Induction of apoptosis in human HUT78 cells at 100 uM by flow cytometry", "type": "functional", "method_in_brief": "(§1)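 Tumor cells were exposed to 100 µM compound. Cells (1 × 10⁶) were washed in PBS, pelleted at 200g for 5 min, and stained with FITC-annexin V plus propidium iodide for 15 min at 20 °C. The percentage of annexin-V-positive cells was measured by flow cytometry.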"}, "[4]": {"system": "K562", "experiment": "Induction of apoptosis in human K-562 cells expressing Bcr-Abl at 100 uM by flow cytometry", "type": "functional", "method_in_brief": "as §1"}, "[5]": {"system": "CCRF-CEM", "experiment": "Induction of apoptosis in human CCRF-CEM cells at 100 uM by flow cytometry", "type": "functional", "method_in_brief": "as §1"}, "[6]": {"experiment": "Induction of apoptosis in human CEM-VBL300 cells expressing p-glycoprotein at 100 uM by flow cytometry", "type": "functional", "method_in_brief": "as §1"}, "[7]": {"system": "BT-549", "experiment": "Antitumor activity against human BT-549 cells xenografted SCID mouse assessed as survival time prolongation at 2 ug, ip", "type": "functional, cell-based", "method_in_brief": "(§2)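 SCID mice were conditioned by irradiation and anti-asialo-GM1 monoclonal antibody. On day 0 they received a single ip injection of BT549 breast cancer cells (2 × 10⁶/mouse). Drug was given ip (2 µg or 5 µg) with the tumor cells, alone or with ip human rIL-2 (300 ng). Where indicated, purified human γδ T cells (2 × 10⁷/mouse) were added. Cells and drug were reinjected every 15 days, with IL-2 on the same day and days 3 and 6 after. Read-out was mean survival time in days.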"}, "[8]": {"system": "BT-549", "experiment": "Antitumor activity against human BT-549 cells xenografted SCID mouse co-transfected with human gamma delta T lymphocytes assessed as survival time prolongation at 5 ug, ip", "type": "functional, cell-based", "method_in_brief": "as §2"}, "[9]": {"system": "BT-549", "experiment": "Antitumor activity against human BT-549 cells xenografted SCID mouse co-transfected with human gamma delta T lymphocytes assessed as survival time prolongation at 2 ug, ip coadministered with human recombinant IL2", "type": "functional, organism-based", "method_in_brief": "as §2"}, "[10]": {"system": "BT-549", "experiment": "Antitumor activity against human BT-549 cells xenografted SCID mouse co-transfected with human gamma delta T lymphocytes assessed as survival time prolongation at 5 ug, ip coadministered with human recombinant IL2", "type": "functional, organism-based", "method_in_brief": "as §2"}, "[11]": {"system": "K562", "experiment": "Induction of apoptosis in human K-562 cells expressing Bcr-Abl at <50 uM by flow cytometry", "type": "functional, cell-based"}, "[12]": {"experiment": "Cytotoxicity against human CFU-GM cells at 100 uM after 7 days"}, "[13]": {"system": "BT-549", "experiment": "Antitumor activity against human BT-549 cells xenografted SCID mouse assessed as survival time prolongation at 2 ug, ip"}, "[14]": {"system": "BT-549", "experiment": "Antitumor activity against human BT-549 cells xenografted SCID mouse co-transfected with human gamma delta T lymphocytes assessed as survival time prolongation at 2 ug, ip", "type": "functional, cell-based", "method_in_brief": "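SCID mice conditioned by irradiation plus anti-asialo-GM1 antibody; day 0 single i.p. BT549 (2 × 10⁶/mouse) with concomitant i.p. drug (2 µg), ± rIL-2 (300 ng), plus highly purified human γδ T cells (2 × 10⁷/mouse). γδ T cells and drug re-injected every 15 days; rIL-2 the same day and 3 and 6 days after each. Read-out: mean survival time (days).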"}},
  "note": "Activity calls are given as the source filed them. The calls are words filed in the database; no cut-off is given here.",
  "data": [
    {"smiles": "O=P(O)(O)C(Cn1cccn1)P(=O)(O)O", "values": [
      {"measurement": "Activity", "setting": "[1]", "value": ">10", "unit": "µM"},
      {"measurement": "IC50", "setting": "[2]", "value": 3.07, "unit": "µM"}
    ]},
    {"smiles": "O=P(O)(O)C(Cn1cnc2ccccc21)P(=O)(O)O", "values": [
      {"measurement": "Activity", "setting": "[1]", "value": 1, "unit": "µM"},
      {"measurement": "IC50", "setting": "[2]", "value": 0.0161, "unit": "µM"}
    ]},
    {"smiles": "O=P(O)(O)C(CSc1ncc[nH]1)P(=O)(O)O", "values": [
      {"measurement": "Activity", "setting": "[1]", "value": ">10", "unit": "µM"},
      {"measurement": "IC50", "setting": "[2]", "value": 0.0281, "unit": "µM"}
    ]},
    {"smiles": "O=P(O)(O)C(Cn1cnc2c(Cl)ncnc21)P(=O)(O)O", "values": [
      {"measurement": "Activity", "setting": "[1]", "value": 0.1, "unit": "µM"},
      {"measurement": "IC50", "setting": "[2]", "value": 0.883, "unit": "µM"}
    ]},
    {"smiles": "O=P(O)(O)C(Cn1cnc2cncnc21)P(=O)(O)O", "values": [
      {"measurement": "Activity", "setting": "[1]", "value": 0.2, "unit": "µM"},
      {"measurement": "IC50", "setting": "[2]", "value": 0.388, "unit": "µM"}
    ]},
    {"smiles": "O.O=P(O)(O)C(O)(Cn1ccnc1)P(=O)(O)O", "note": "[ZOLEDRONIC ACID]", "values": [
      {"measurement": "Activity", "setting": "[1]", "value": 0.1, "unit": "µM"},
      {"measurement": "Activity", "setting": "[3]", "value": 24, "unit": "%"},
      {"measurement": "Activity", "setting": "[4]", "value": 16, "unit": "%"},
      {"measurement": "Activity", "setting": "[5]", "value": 20, "unit": "%"},
      {"measurement": "Activity", "setting": "[6]", "value": 22, "unit": "%"},
      {"measurement": "Activity", "setting": "[7]", "value": "inactive"},
      {"measurement": "Activity", "setting": "[8]", "value": "inactive"},
      {"measurement": "Activity", "setting": "[9]", "value": "Active"},
      {"measurement": "Activity", "setting": "[10]", "value": "Active"},
      {"measurement": "Activity", "setting": "[11]", "value": "inactive"},
      {"measurement": "Activity", "setting": "[12]", "value": 18, "unit": "%"},
      {"measurement": "Activity", "setting": "[13]", "value": "inactive"}
    ]},
    {"smiles": "O=P(O)(O)C(Cn1ccnc1)P(=O)(O)O", "values": [
      {"measurement": "Activity", "setting": "[1]", "value": 0.001, "unit": "µM"},
      {"measurement": "Activity", "setting": "[3]", "value": 40, "unit": "%"},
      {"measurement": "Activity", "setting": "[4]", "value": 15, "unit": "%"},
      {"measurement": "Activity", "setting": "[5]", "value": 22, "unit": "%"},
      {"measurement": "Activity", "setting": "[6]", "value": 37, "unit": "%"},
      {"measurement": "Activity", "setting": "[7]", "value": "inactive"},
      {"measurement": "Activity", "setting": "[14]", "value": "Active"},
      {"measurement": "Activity", "setting": "[11]", "value": "inactive"},
      {"measurement": "Activity", "setting": "[12]", "value": 15, "unit": "%"},
      {"measurement": "Activity", "setting": "[13]", "value": "inactive"}
    ]}
  ]
}
